Reference: ChEMBL document CHEMBL4706497, “The structure-based optimization of δ-sultone-fused pyrazoles as selective BuChE inhibitors” (Eur J Med Chem, 2020)
The source made the active and inactive calls. No cut-off for these calls is given here.

Key:
Cholinesterase [1] = molecular target: T1, Cholinesterase (Equus caballus, UniProt P81908); assay: Inhibition of equine serum BuChE using butyrylthiocholine iodide as substrate preincubated with enzyme for 20 mins followed by addition of substrate and measured after 20 mins by DTNB reagent based Ellman's method; assay type: cell-free
In short: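 Enzyme at 0.036 U/mL in 0.1 M phosphate buffer pH 8, preincubated with inhibitor 20 min at 37 °C. Then 0.5 mM butyrylthiocholine iodide and 0.35 mM DTNB added, and A410 read after 20 min. IC50 taken graphically from log concentration vs % inhibition curves. Mean ± SEM of at least three independent experiments.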

[2] = molecular target: Acetylcholinesterase (AChE) (Electrophorus electricus, UniProt O42275); assay: Inhibition of recombinant electric eel AChE using acetylthiocholine iodide as substrate at 20 uM preincubated with enzyme for 20 mins followed by addition of substrate and measured after 20 mins by DTNB reagent based Ellman's method; conditions: probe acetylthiocholine iodide, time 40 min
In short: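 Enzyme at 0.036 U/mL in 0.1 M phosphate buffer pH 8, preincubated 20 min at 37 °C with compound at 20 μM. Then 0.35 mM acetylthiocholine iodide and 0.35 mM DTNB added, and A410 read after 20 min. Percent inhibition compared with a no-inhibitor control.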

[3] = Antioxidant activity assessed as free radical scavenging activity at 100 uM measured after 2 hrs under dark conditions by DPPH assay relative to control; assay type: functional
In short: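 Each compound at 100 μM mixed with DPPH (140 μM) and incubated 2 h in the dark at 37 °C. Absorbance read at 520 nm. Reduction percentage = (1 − A_C/A₀) × 100%, with A_C and A₀ the absorbance with and without compound. Ascorbic acid served as standard.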

[4] = Octanol/Water partition coefficient, log P of the compound in PBS buffer at pH7.4 measured after 48 hrs by shake flask method; assay type: physicochemical; conditions: pH 7.4
In short: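 Shake-flask partition between equal volumes of n-octanol and PBS pH 7.4, pre-saturated by sonication and standing 24 h. Compound added, vessel sealed and shaken at 37 °C for 48 h to equilibrate, then phases analysed by HPLC.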

[5] = molecular target: Cholinesterase (Equus caballus) (UniProt P81908); assay: Reversible inhibition of equine serum BChE using butyrylthiolcholine iodide as substrate at 0.02 to 0.08 uM by Lineweaver-Burk plot analysis; assay type: cell-free; conditions: dose 0.02-0.08 µM
In short: (§1)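 Run under the standard Ellman conditions (0.036 U/mL enzyme, pH 8, 37 °C). Six butyrylthiocholine concentrations (0.1–1 mM) crossed with inhibitor at 0, 0.02, 0.04 and 0.08 μM. Lineweaver-Burk plots and secondary plots used for mode of inhibition and Ki. Reversibility tested by varying enzyme at 0–0.72 U/mL at each inhibitor concentration.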

HepG2 [6] = assay: Cytotoxicity against human HepG2 cells assessed as reduction in cell viability at 50 uM measured after 24 hrs by MTT assay; assay type: cell-based; conditions: hepg2, 24 h
In short: (§2)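 HepG2 and LO2 cells grown in DMEM with 10% FBS, penicillin/streptomycin, 37 °C, 5% CO2. Cells seeded at 1×10^4/well, cultured 24 h, then exposed 24 h to compound diluted in DMEM (range 1–50 μM). MTT 0.5 mg/mL added for 4 h, formazan dissolved in DMSO, OD read at 492 nm. Viability is given relative to medium-only blank (100%); three independent experiments.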

L02 [7] = assay: Cytotoxicity against human L02 cells assessed as reduction in cell viability at 10 to 25 uM measured after 24 hrs by MTT assay; assay type: cell-based; conditions: l02, 24 h, dose 10-25 µM; in short: as §2
HepG2 [8] = assay: Cytotoxicity against human HepG2 cells assessed as reduction in cell viability at 10 to 25 uM measured after 24 hrs by MTT assay; assay type: cell-based; conditions: hepg2, 24 h, dose 10-25 µM; in short: as §2
[9] = Selectivity for equine serum BuChE over recombinant electric eel AChE
[10] = Neuroprotective activity against H2O2 induced cytotoxicity in […] cells assessed as cell viability at 25 uM preincubated for 3 hrs followed by addition of H2O2 measured after 24 hrs by MTT assay; assay type: functional; conditions: PC-12, time 27 hrs, read-out: Activity
In short: (§3)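 PC12 cells seeded at 1×10^4/well and incubated overnight. Pretreated 3 h with compound (1–25 µM), then medium replaced with fresh medium containing compound plus 100 µM H2O2 for a further 24 h. Viability read by MTT (0.5 mg/mL, 4 h), formazan dissolved in DMSO, OD at 492 nm, corrected for blank.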

[11] = Neuroprotective activity against H2O2 induced cytotoxicity in […] cells assessed as cell viability at […] uM preincubated for 3 hrs followed by addition of H2O2 measured after 24 hrs by MTT assay; assay type: functional; conditions: PC-12, time 27 hrs, read-out: Activity
PC-12 = assay: Neuroprotective activity against H2O2 induced cytotoxicity in […] cells assessed as cell viability preincubated for 3 hrs followed by addition of H2O2 measured after 24 hrs by MTT assay; assay type: functional, cell-based; conditions: dose 6.25-25 µM, time 27.0 hrs; in short: as §3
Cholinesterase [12] = molecular target: T1, Cholinesterase; assay: Mixed inhibition of equine serum BChE using butyrylthiolcholine iodide as substrate by Lineweaver-Burk plot analysis; assay type: cell-free; in short: as §1
L02 [13] = assay: Cytotoxicity against human L02 cells assessed as reduction in cell viability at 50 uM measured after 24 hrs by MTT assay; assay type: cell-based; conditions: l02, 24 h; in short: as §2

T1 sequence (P81908 whole entry): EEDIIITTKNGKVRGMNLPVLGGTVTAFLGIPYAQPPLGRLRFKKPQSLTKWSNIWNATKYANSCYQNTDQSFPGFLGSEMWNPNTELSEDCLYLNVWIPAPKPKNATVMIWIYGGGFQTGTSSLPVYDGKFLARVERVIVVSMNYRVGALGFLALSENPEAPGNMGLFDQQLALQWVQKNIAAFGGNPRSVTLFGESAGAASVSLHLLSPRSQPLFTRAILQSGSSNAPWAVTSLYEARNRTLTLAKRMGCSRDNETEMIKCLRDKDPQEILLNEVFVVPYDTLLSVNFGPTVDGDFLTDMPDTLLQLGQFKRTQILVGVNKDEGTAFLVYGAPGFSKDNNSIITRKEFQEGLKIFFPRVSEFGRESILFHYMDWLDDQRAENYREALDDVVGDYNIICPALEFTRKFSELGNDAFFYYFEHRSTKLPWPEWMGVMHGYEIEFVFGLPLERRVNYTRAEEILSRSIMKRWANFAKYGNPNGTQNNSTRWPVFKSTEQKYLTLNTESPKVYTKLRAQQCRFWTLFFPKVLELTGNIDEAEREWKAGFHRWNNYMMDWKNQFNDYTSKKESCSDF
Acetylcholinesterase (AChE), sequence (O42275 whole entry): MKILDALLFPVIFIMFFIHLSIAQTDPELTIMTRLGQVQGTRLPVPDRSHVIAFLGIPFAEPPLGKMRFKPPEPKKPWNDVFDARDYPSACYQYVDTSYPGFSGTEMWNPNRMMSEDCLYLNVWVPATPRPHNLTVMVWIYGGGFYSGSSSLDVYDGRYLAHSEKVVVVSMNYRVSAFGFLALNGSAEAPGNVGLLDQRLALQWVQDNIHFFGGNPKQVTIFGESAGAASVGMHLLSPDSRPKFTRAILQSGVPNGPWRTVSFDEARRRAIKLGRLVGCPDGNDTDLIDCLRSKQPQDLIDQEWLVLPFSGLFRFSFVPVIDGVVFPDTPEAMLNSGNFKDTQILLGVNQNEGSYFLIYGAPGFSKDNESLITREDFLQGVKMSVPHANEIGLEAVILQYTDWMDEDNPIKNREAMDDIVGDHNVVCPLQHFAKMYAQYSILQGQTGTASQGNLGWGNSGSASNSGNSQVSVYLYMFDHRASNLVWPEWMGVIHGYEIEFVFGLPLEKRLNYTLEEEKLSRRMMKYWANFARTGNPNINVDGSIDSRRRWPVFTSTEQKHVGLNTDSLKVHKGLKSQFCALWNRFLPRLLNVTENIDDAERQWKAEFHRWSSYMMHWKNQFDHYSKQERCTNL
Cholinesterase (Equus caballus), sequence (P81908 whole entry): as the sequence (P81908 whole entry) above

O=S1(=O)CCc2c(-c3ccccc3)nn(-c3ccccc3F)c2O1
IC50 (Cholinesterase [1]): 0.18 µM

CN(Cc1ccc(Br)cc1)Cc1nn(-c2ccccc2F)c2c1CCS(=O)(=O)O2
inhibition at 20 min, 20 µM [2]: 33.6% | IC50 (Cholinesterase [1]): 0.07 µM | inhibition [3]: 0.2%

O=S1(=O)CCc2c(CN3CCOCC3)nn(-c3ccccc3F)c2O1
IC50 (Cholinesterase [1]): 0.15 µM

O=S1(=O)CCc2c(-c3ccc(Br)cc3)nn(-c3ccccc3Cl)c2O1
IC50 (Cholinesterase [1]): 3.69 µM

O=S1(=O)CCc2c(C3CC3)nn(-c3ccccc3Cl)c2O1
IC50 (Cholinesterase [1]): 0.18 µM

O=S1(=O)CCc2c(CCl)nn(-c3ccccc3Cl)c2O1
IC50 (Cholinesterase [1]): 0.2 µM

O=S1(=O)CCc2c(-c3ccc(F)cc3)nn(-c3ccccc3F)c2O1
IC50 (Cholinesterase [1]): 0.16 µM

CCN(Cc1ccccc1)Cc1nn(-c2ccccc2F)c2c1CCS(=O)(=O)O2
logD at 48 h [4]: 2 | IC50 (Cholinesterase [1]): 0.08 µM | inhibition [3]: 1.8%

Cc1nn(-c2ccccc2F)c2c1CCS(=O)(=O)O2
IC50 (Cholinesterase [1]): 1.19 µM

O=S1(=O)CCc2c(CN(CCO)Cc3ccc(Br)cc3)nn(-c3ccccc3F)c2O1
inhibition [5]: Active | inhibition at 20 min, 20 µM [2]: 43.3% | Activity (HepG2 [6]): 82.8% | Activity (L02 [7]): Non-Toxic | logD at 48 h [4]: 1.93 | Activity (HepG2 [8]): Non-Toxic | Selectivity Index [9]: > 2000 | viability at 25 µM [10]: 49.6% | IC50 (Cholinesterase [1]): 0.0077 µM | inhibition [3]: 22.2% | viability at […] [11]: 40.9% | Activity (PC-12): Dose-dependent effect | Ki (Cholinesterase [12]): 0.024 µM | Activity (L02 [13]): 95.3%

CN(Cc1ccccc1)Cc1nn(-c2ccccc2F)c2c1CCS(=O)(=O)O2
logD at 48 h [4]: 1.78 | IC50 (Cholinesterase [1]): 0.08 µM

O=S1(=O)CCc2c(-c3ccc(Br)cc3)nn(-c3ccccc3F)c2O1
IC50 (Cholinesterase [1]): 0.47 µM

CCN(Cc1ccc(Br)cc1)Cc1nn(-c2ccccc2F)c2c1CCS(=O)(=O)O2
IC50 (Cholinesterase [1]): 0.07 µM | inhibition [3]: 12.9%

CN(Cc1ccc(F)cc1)Cc1nn(-c2ccccc2F)c2c1CCS(=O)(=O)O2
IC50 (Cholinesterase [1]): 0.04 µM | inhibition [3]: 5.7%

O=S1(=O)CCc2c(CN(CCO)Cc3ccc(Cl)cc3Cl)nn(-c3ccccc3F)c2O1
IC50 (Cholinesterase [1]): 0.09 µM | inhibition [3]: 1.8%

Cc1ccc(CN(CCO)Cc2nn(-c3ccccc3F)c3c2CCS(=O)(=O)O3)cc1
IC50 (Cholinesterase [1]): 0.17 µM | inhibition [3]: 5.2%

O=S1(=O)CCc2c(CN(CCO)Cc3cccc(F)c3)nn(-c3ccccc3F)c2O1
IC50 (Cholinesterase [1]): 0.09 µM | inhibition [3]: 5%

O=S1(=O)CCc2c(-c3ccccc3)nn(-c3ccccc3Cl)c2O1
IC50 (Cholinesterase [1]): 0.17 µM

CN1CCN(Cc2nn(-c3ccccc3Cl)c3c2CCS(=O)(=O)O3)CC1
IC50 (Cholinesterase [1]): 2.22 µM

O=S1(=O)CCc2c(CN(CCO)Cc3ccc(Cl)cc3)nn(-c3ccccc3F)c2O1
IC50 (Cholinesterase [1]): 0.09 µM | inhibition [3]: 10.2%

O=S1(=O)CCc2c(C3CC3)nn(-c3cccc(F)c3)c2O1
IC50 (Cholinesterase [1]): 0.37 µM

O=S1(=O)CCc2c(CN(CCO)Cc3ccccc3)nn(-c3ccccc3Cl)c2O1
IC50 (Cholinesterase [1]): 0.04 µM

O=S1(=O)CCc2c(-c3ccc(F)cc3)nn(-c3ccccc3Cl)c2O1
IC50 (Cholinesterase [1]): 0.13 µM

CN(Cc1ccccc1)Cc1nn(-c2ccccc2Cl)c2c1CCS(=O)(=O)O2
IC50 (Cholinesterase [1]): 0.07 µM

O=S1(=O)CCc2c(-c3ccc(Cl)cc3)nn(-c3ccccc3Cl)c2O1
IC50 (Cholinesterase [1]): 1.58 µM

CN(Cc1ccc(Cl)cc1)Cc1nn(-c2ccccc2F)c2c1CCS(=O)(=O)O2
IC50 (Cholinesterase [1]): 0.02 µM | inhibition [3]: 6.1%

CCN(Cc1ccccc1)Cc1nn(-c2ccccc2Cl)c2c1CCS(=O)(=O)O2
IC50 (Cholinesterase [1]): 0.05 µM

COCCN(Cc1ccccc1)Cc1nn(-c2ccccc2F)c2c1CCS(=O)(=O)O2
IC50 (Cholinesterase [1]): 0.24 µM | inhibition [3]: 2.3%

O=S1(=O)CCc2c(CN(CCO)Cc3ccc(F)cc3)nn(-c3ccccc3F)c2O1
logD at 48 h [4]: 2.42 | IC50 (Cholinesterase [1]): 0.0083 µM | inhibition [3]: 5.5%

COCCN(Cc1ccc(Cl)cc1)Cc1nn(-c2ccccc2F)c2c1CCS(=O)(=O)O2
IC50 (Cholinesterase [1]): 0.09 µM | inhibition [3]: 3.6%

CCN(Cc1ccc(F)cc1)Cc1nn(-c2ccccc2F)c2c1CCS(=O)(=O)O2
IC50 (Cholinesterase [1]): 0.07 µM | inhibition [3]: 0.6%

O=S1(=O)CCc2c(CCl)nn(-c3ccccc3F)c2O1
IC50 (Cholinesterase [1]): 0.19 µM

O=S1(=O)CCc2c(C3CC3)nn(-c3cccc(Cl)c3)c2O1
IC50 (Cholinesterase [1]): 0.7 µM

COCCN(Cc1ccc(F)cc1)Cc1nn(-c2ccccc2F)c2c1CCS(=O)(=O)O2
IC50 (Cholinesterase [1]): 0.11 µM | inhibition [3]: 6.3%

O=S1(=O)CCc2c(CN3CCN(Cc4ccccc4)CC3)nn(-c3ccccc3F)c2O1
IC50 (Cholinesterase [1]): 0.68 µM

O=S1(=O)CCc2c(CN3CCN(Cc4ccccc4)CC3)nn(-c3ccccc3Cl)c2O1
IC50 (Cholinesterase [1]): 0.46 µM

O=S1(=O)CCc2c(CN3CCOCC3)nn(-c3ccccc3Cl)c2O1
IC50 (Cholinesterase [1]): 0.41 µM

O=S1(=O)CCc2c(CN(CCO)Cc3cccc(Cl)c3)nn(-c3ccccc3F)c2O1
IC50 (Cholinesterase [1]): 0.19 µM | inhibition [3]: 4.7%

CN1CCN(Cc2nn(-c3ccccc3F)c3c2CCS(=O)(=O)O3)CC1
IC50 (Cholinesterase [1]): 2.17 µM

COCCN(Cc1ccc(Br)cc1)Cc1nn(-c2ccccc2F)c2c1CCS(=O)(=O)O2
IC50 (Cholinesterase [1]): 0.15 µM | inhibition [3]: 4.8%

CCN(Cc1ccc(Cl)cc1)Cc1nn(-c2ccccc2F)c2c1CCS(=O)(=O)O2
IC50 (Cholinesterase [1]): 0.04 µM | inhibition [3]: 4.2%

O=S1(=O)CCc2c(C3CC3)nn(-c3ccccc3F)c2O1
logD at 48 h [4]: 2.09 | IC50 (Cholinesterase [1]): 0.14 µM

O=S1(=O)CCc2c(CN(CCO)Cc3ccccc3)nn(-c3ccccc3F)c2O1
logD at 48 h [4]: 2.05 | IC50 (Cholinesterase [1]): 0.04 µM | inhibition [3]: 5.4%

O=S1(=O)CCc2c(CN(CCO)Cc3cccc(Br)c3)nn(-c3ccccc3F)c2O1
IC50 (Cholinesterase [1]): 0.33 µM | inhibition [3]: 0.8%

O=S1(=O)CCc2c(-c3ccc(Cl)cc3)nn(-c3ccccc3F)c2O1
IC50 (Cholinesterase [1]): 0.2 µM

COc1ccc(CN(CCO)Cc2nn(-c3ccccc3F)c3c2CCS(=O)(=O)O3)cc1
IC50 (Cholinesterase [1]): 0.26 µM | inhibition [3]: 3.2%

COc1ccc(-c2nn(-c3ccc(Cl)cc3)c3c2CCS(=O)(=O)O3)cc1
IC50 (Cholinesterase [1]): 8.78 µM

COc1ccc(CN(CCO)Cc2nn(-c3ccccc3F)c3c2CCS(=O)(=O)O3)cc1OC
IC50 (Cholinesterase [1]): 0.56 µM | inhibition [3]: 5.5%
